Results published in ChEMBL document CHEMBL1765030, “Discovery and preclinical evaluation of a novel class of cytotoxic propynoic acid carbamoyl methyl amides (PACMAs)” (J Med Chem, 2011).
Active and inactive are the calls of the source. The calls are words filed in the database; no cut-off is given here.

Columns and labels:
[1] = Octanol-water distribution coefficient, log P of the compound; format: physicochemical
MDA-MB-435 [2] = experiment: Increase of mitochondrial superoxide accumulation in human MDA-MB-435 cells at 1.5 uM after 24 hrs by fluorescence microscopic analysis; format: functional, cell-based
Method in brief: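 MDA-MB-435 cells (DMEM, 10% FBS, 37 °C, 5% CO₂) treated 24 h, then loaded with 5 μM MitoSOX Red mitochondrial superoxide indicator for 10 min at 37 °C; washed three times with HBSS to remove excess dye and viewed under a fluorescence microscope for mitochondrial superoxide staining pattern, compared with untreated cells.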

MDA-MB-435 [3] = experiment: Cytotoxicity against human MDA-MB-435 cells at 1 uM after 24 hrs using crystal violet staining by colony formation assay; format: functional, cell-based
Method in brief: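 Cells were plated at 1000 per well, attached overnight, and exposed to 1 μM for 24 h. They were then washed and grown in fresh medium for 8–10 days until colonies formed, fixed in 1% glutaraldehyde for 30 min, and stained with 2% crystal violet for 30 min. Vehicle was DMSO.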

MDA-MB-435 [4] = experiment: Increase of mitochondrial superoxide accumulation in human MDA-MB-435 cells at IC50 to 3 times IC50 after 24 hrs by flow cytometry; format: functional, cell-based
Method in brief: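 Cells were drug-treated at two concentrations for 24 h, then loaded with 5 μM MitoSOX Red for 10 min at 37 °C and washed three times in HBSS. Cells were either viewed by fluorescence microscopy or trypsinized, washed twice in HBSS and read by flow cytometry; untreated cells served as control.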

HEY = experiment: Cytotoxicity against human HEY cells after 72 hrs by MTT assay; format: functional, cell-based
Method in brief: (§1)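 Cells were attached overnight, then continuously exposed to drug for 72 h. MTT (0.5 mg/mL final) was added for 4 h at 37 °C, formazan dissolved in DMSO, and A570 read; all in triplicate. IC50 came from log(concentration) vs % cells killed. Media: RPMI-1640 for HT29, HCT116 p53+/+ and p53−/−, and HEY; DMEM for MDA-MB-435 and UMUC3; all with 10% FBS, 37 °C, 5% CO₂.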

HCT-116 [5] = experiment: Cytotoxicity against human HCT116 cells […] after 72 hrs by MTT assay; format: functional, cell-based; settings: HCT-116, 72 h; method in brief: as §1
MDA-MB-435 [6] = experiment: Induction of apoptosis in human MDA-MB-435 cells assessed as apoptotic cells at 10 uM after 24 hrs using by annexin V and propidium iodide staining by flow cytometry relative to control; format: functional
Method in brief: (§2)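 Treatment was 10 μM for 24 and 48 h, with an untreated 48 h control run in parallel. Floating and adherent cells were pooled and stained with annexin V-FITC/propidium iodide, then read by flow cytometry (FITC and PE channels). Quadrants: annexin−/PI− viable; annexin+/PI− early apoptotic; annexin+/PI+ late apoptotic; lower right necrotic/debris.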

MDA-MB-435 [7] = experiment: Induction of apoptosis in human MDA-MB-435 cells assessed as apoptotic cells at 10 uM after 48 hrs using by annexin V and propidium iodide staining by flow cytometry relative to control; format: functional; method in brief: as §2
Mus musculus [8] = experiment: Toxicity in human MDA-MB-435 cells xenografted athymic nude mouse assessed as histological changes in organ at 10 mg/kg, ip for 9 days followed by 20 mg/kg, ip for 5 days followed by 40 mg/kg, ip for 12 days; format: organism-based; settings: in vivo
MDA-MB-435 [9] = experiment: Induction of apoptosis in human MDA-MB-435 cells assessed as viable cells at 10 uM after 48 hrs using by annexin V and propidium iodide staining by flow cytometry relative to control; format: functional; settings: MDA-MB-435, 48 h, read-out: Activity; method in brief: as §2
MDA-MB-435 [10] = experiment: Induction of apoptosis in human MDA-MB-435 cells assessed as necrotic cells at 10 uM after 24 hrs using by annexin V and propidium iodide staining by flow cytometry relative to control; format: functional; method in brief: as §2
MDA-MB-435 [11] = experiment: Induction of apoptosis in human MDA-MB-435 cells assessed as necrotic cells at 10 uM after 48 hrs using by annexin V and propidium iodide staining by flow cytometry relative to control; format: functional; method in brief: as §2
MDA-MB-435 [12] = experiment: Induction of apoptosis in human MDA-MB-435 cells assessed as viable cells at 10 uM after 24 hrs using by annexin V and propidium iodide staining by flow cytometry relative to control; format: functional; settings: MDA-MB-435, 24 h, read-out: Activity; method in brief: as §2
UMUC3 = experiment: Cytotoxicity against human UM-UC-3 cells after 72 hrs by MTT assay; format: functional, cell-based; settings: UMUC3, 72 h; method in brief: as §1
NCI/ADR-RES = experiment: Cytotoxicity against human NCI/ADR-RES cells after 72 hrs by MTT assay; format: functional, cell-based
MDA-MB-435 [13] = experiment: Antitumor activity against human MDA-MB-435 cells xenografted in athymic nude mouse assessed as reduction of tumor burden at 10 mg/kg, ip for 9 days followed by 20 mg/kg, ip for 5 days followed by 40 mg/kg, ip for 12 days; format: functional, organism-based
Method in brief: (§3)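 Athymic nude mice were inoculated s.c. on the rear flank with 1.5 × 10⁶ log-phase MDA-MB-435 cells. At ~100 mm³ average tumor volume, mice were randomized (n = 8) to vehicle (10% DMSO/90% sesame oil) or drug, given i.p. once daily, dosed by group mean body weight. Caliper tumor measurements were taken twice weekly, volume = d²×D/2; mice were followed 17 days after dosing ended, with body weight monitored.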

MDA-MB-435 [14] = experiment: Induction of apoptosis in human MDA-MB-435 cells assessed as pre-necrotic cells at 10 uM after 24 hrs using by annexin V and propidium iodide staining by flow cytometry relative to control; format: functional; method in brief: as §2
HT-29 = experiment: Cytotoxicity against human HT-29 cells after 72 hrs by MTT assay; format: functional, cell-based; settings: HT-29, 72 h; method in brief: as §1
5637 = experiment: Cytotoxicity against human 5637 cells after 72 hrs by MTT assay; format: functional, cell-based; settings: Homo sapiens, 5637, 72 h
MDA-MB-435 [15] = experiment: Cytotoxicity against human MDA-MB-435 cells after 72 hrs by MTT assay; format: functional, cell-based; settings: MDA-MB-435, 72 h; method in brief: as §1
HCT-116 [16] = experiment: Cytotoxicity against p53 deficient human HCT116 cells […] after 72 hrs by MTT assay; format: functional, cell-based; settings: HCT-116, 72 h; method in brief: as §1
Mus musculus [17] = experiment: Toxicity in human MDA-MB-435 cells xenografted athymic nude mouse assessed as change in doy weight at 10 mg/kg, ip for 9 days followed by 20 mg/kg, ip for 5 days followed by 40 mg/kg, ip for 12 days; format: organism-based; settings: in vivo; method in brief: as §3
MDA-MB-435 [18] = experiment: Induction of apoptosis in human MDA-MB-435 cells assessed as pre-necrotic cells at 10 uM after 48 hrs using by annexin V and propidium iodide staining by flow cytometry relative to control; format: functional; method in brief: as §2
MDA-MB-435 [19] = experiment: Increase of reactive oxygen species accumulation in human MDA-MB-435 cells at IC50 to 3 times IC50 after 24 hrs by fluorescence microscopic analysis; format: functional, cell-based
MDA-MB-435 [20] = experiment: Cell cycle arrest in human MDA-MB-435 cells assessed as accumulation at S phase at 5 uM after 6 hrs using propidium iodide staining by flow cytometry (reference value: 41%); format: functional
MDA-MB-435 [21] = experiment: Cell cycle arrest in human MDA-MB-435 cells assessed as accumulation at G0/G1 phase at 5 uM after 12 hrs using propidium iodide staining by flow cytometry (reference value: 50%); format: functional
MDA-MB-435 [22] = experiment: Cell cycle arrest in human MDA-MB-435 cells assessed as accumulation at G0/G1 phase at 5 uM after 6 hrs using propidium iodide staining by flow cytometry (reference value: 50%); format: functional
MDA-MB-435 [23] = experiment: Cell cycle arrest in human MDA-MB-435 cells assessed as accumulation at G2/M phase at 5 uM after 6 hrs using propidium iodide staining by flow cytometry (reference value: 9%); format: functional
MDA-MB-435 [24] = experiment: Cell cycle arrest in human MDA-MB-435 cells assessed as accumulation at S phase at 5 uM after 12 hrs using propidium iodide staining by flow cytometry (reference value: 41%); format: functional
[25] = Elimination rate constant in mouse at 24 mg/kg, ip; format: ADME, organism-based; design: dose 24 mg/kg, route intraperitoneal; settings: in vivo
Method in brief: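 Mice received a single 24 mg/kg i.p. injection, with two mice per time point. Blood was drawn into heparinized syringes at set times between 0.5 and 24 h, and plasma was separated by centrifugation and stored at −80 °C. Plasma drug was quantified by validated LC-MS (lowest quantification level 1 ng/mL), and parameters were derived by noncompartmental analysis.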

MDA-MB-435 [26] = experiment: Cell cycle arrest in human MDA-MB-435 cells assessed as accumulation at G2/M phase at 5 uM after 12 hrs using propidium iodide staining by flow cytometry (reference value: 9%); format: functional
MDA-MB-435 [27] = experiment: Cell cycle arrest in human MDA-MB-435 cells assessed as accumulation at G0/G1 phase at 5 uM after 24 hrs using propidium iodide staining by flow cytometry (reference value: 50%); format: functional
MDA-MB-435 [28] = experiment: Cell cycle arrest in human MDA-MB-435 cells assessed as accumulation at G2/M phase at 5 uM after 24 hrs using propidium iodide staining by flow cytometry (reference value: 9%); format: functional
MDA-MB-435 [29] = experiment: Cell cycle arrest in human MDA-MB-435 cells assessed as accumulation at S phase at 5 uM after 24 hrs using propidium iodide staining by flow cytometry (reference value: 41%); format: functional

Row | logP [1] | SMILES | Activity (MDA-MB-435 [3]) | Activity (MDA-MB-435 [4]) | IC50 (HEY) [µM] | IC50 (HCT-116 [5]) [µM] | Activity (MDA-MB-435 [6]) [%] | Activity (MDA-MB-435 [7]) [%] | viability at 10 µM (MDA-MB-435 [9]) [%] | Activity (MDA-MB-435 [10]) [%] | Activity (MDA-MB-435 [11]) [%] | viability at 10 µM (MDA-MB-435 [12]) [%] | IC50 (UMUC3) [µM] | IC50 (NCI/ADR-RES) [µM] | Activity (MDA-MB-435 [14]) [%] | IC50 (HT-29) [µM] | IC50 5637 [µM] | IC50 (MDA-MB-435 [15]) [µM] | IC50 (HCT-116 [16]) [µM] | Activity (MDA-MB-435 [18]) [%] | also measured
1 | 0.54 | CC(=O)O[C@H]1C(=O)[C@@]2(C)[C@H]([C@H](OC(=O)c3ccccc3)[C@]3(O)C[C@H](OC(=O)[C@H](O)[C@@H](NC(=O)c4ccccc4)c4ccccc4)C(C)=C1C3(C)C)[C@]1(OC(C)=O)CO[C@@H]1C[C@@H]2O [PACLITAXEL] | Active |  |  |  |  |  |  |  |  |  |  |  |  |  |  |  |  |  | Activity (MDA-MB-435 [2]): inactive
2 | 3.7 | C#CC(=O)N(c1cccc(C(F)(F)F)c1)C(C(=O)NC1CCCC1)c1cccc(OC)c1 (stereo not given) | Active | Active | 5.2 | > 10 | 1 | 1 | 52 | 4 | 37 | 93 | > 20 | 0.2 | 2 | 7.2 | 0.6 | 6.3 | 8.8 | 10 | Activity (Mus musculus [8]): Non-toxic; Activity (MDA-MB-435 [13]): Active; Activity (Mus musculus [17]): 29 g
3 |  | O=C(O)c1ccccc1C1c2cc(Cl)c(O)cc2Oc2cc(O)c(Cl)cc21 |  |  |  |  |  |  |  |  |  |  |  |  |  |  |  |  |  |  | Activity (MDA-MB-435 [19]): inactive
4 | 3.91 | C#CC(=O)N(c1ccc(-n2cnnn2)c(C)c1)C(C(=O)NC1CCCC1)c1ccccc1F (stereo not given) | Active | Active | 1.5 | 6.3 | 1 | 3 | 11 | 27 | 62 | 66 | 6.3 | 1 | 6 | 1.8 | 0.7 | 1.4 | 5.5 | 24 | Activity (MDA-MB-435 [20]): 51%; Activity (MDA-MB-435 [21]): 36%; Activity (MDA-MB-435 [22]): 40%; Activity (MDA-MB-435 [23]): 9%; Activity (MDA-MB-435 [24]): 51%; k el [25]: 5.72e-05 s⁻¹; Activity (MDA-MB-435 [26]): 13%; Activity (MDA-MB-435 [27]): 33%; Activity (MDA-MB-435 [28]): 16%; Activity (MDA-MB-435 [29]): 51%
